In test [1] the test system is Rattus norvegicus. The test can be described thus: Inhibition of ethanol induced gastric lesions in the rat following p.o. administration. Conditions: Stomach, po. It counts as functional. The method in brief:
(§1)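 Male Sprague-Dawley rats (200–300 g) were fasted 24 h and dosed orally at 2 mL/kg, 30 min before 1 mL of 100% ethanol per rat. Animals were killed 1 h later, and stomachs were formalin-fixed, opened along the greater curvature and examined for lesions. ED50 is the dose giving 50% lesion inhibition versus control, derived by linear regression from three dose groups of eight rats each.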

Test [2] is filed under the species Rattus norvegicus. The test can be described thus: Antiaggregatory activity is expressed as dose that inhibit rat platelet aggregation induced by collagen by 50% of that of the control. The test is classed as functional. The method in brief:
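Male Wistar rats (250–350 g) under ether anesthesia were bled from the abdominal aorta into 0.1 volume 3.13% sodium citrate. Aggregation was induced by collagen (final 5 μg/mL) and read in an aggregometer at 37 °C with stirring. The IC50 is the concentration inhibiting aggregation by 50% versus control, derived by linear regression from three dose groups of five or six animals (mean ± SEM).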

Test [3] deals with Rattus norvegicus. The test can be described thus: Dose that reduces mean blood pressure by 15 mmHg (peak effect) in rat administered intravenously. The test is classed as functional. The essentials:
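Male Wistar rats (200–300 g) were anesthetized with urethane. Compound was given iv via the femoral vein, and blood pressure was recorded by transducer through a femoral artery catheter. MBP15 is the dose lowering mean blood pressure by 15 mmHg at peak effect, derived by linear regression from three dose groups of five or six animals (mean ± SEM).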

For test [4], the species on record is Rattus norvegicus. Briefly: Relative potency for hypotension in rats. The test is classed as functional.
For test [5], the species on record is Rattus norvegicus. The test can be described thus: Relative potency for antiaggregation in rats. The test is classed as functional. The essentials:
(§2)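 Antiaggregation relative potency was calculated against PGI2 from the IC50 for collagen-induced (5 μg/mL) aggregation of citrated rat blood, measured at 37 °C.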

Test [6] is described as follows: Ratio of relative potencies of antiaggregation/ hypotension to that of PGI-2 Na in rats.
Test [7] deals with Rattus norvegicus. The test can be described thus: Inhibition of ethanol induced gastric lesions in the rat following p.o. administration; No effect. It counts as functional, organism-based. Conditions: Stomach. The essentials:
as §1

Test [8] is filed under the species Rattus norvegicus. Briefly: Relative potency for organ protection in rats. The test is classed as functional. The method in brief: (§3)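 Relative potencies were calculated against PGE2 from the rat oral ED50 for ethanol-induced gastric lesions and the iv MBP15 hypotension dose. The ratio is organ-protective relative potency divided by hypotensive relative potency, with PGE2 set to 1.0.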

The species entered for test [9] is Rattus norvegicus. The test can be described thus: Relative potency for antiaggregation. The test is classed as functional. The essentials:
as §2

A short description of test [10]: Ratio of relative potencies of organ protection/ hypotension to that of PGE-2 in rats. It counts as functional. The method in brief:
as §3

Test [11] has as its system Rattus norvegicus. The test can be described thus: Organ-protective activity is expressed as dose that inhibits 50 percent of ethanol-induced gastric lesions of control orally in rat; No effect. The test is classed as functional, organism-based. The following applies: Stomach. The method in brief:
as §1

The species entered for test [12] is Rattus norvegicus. Briefly: Relative potency for hypotension. It counts as functional.

These results are taken from ChEMBL document CHEMBL1124572, “Synthesis and biological activity of novel carbacyclins having bicyclic substituents on the omega-chain” (J Med Chem, 1989).

Converted amounts (≈) assume the structure as drawn. The source made the active and inactive calls. The rule behind the calls is not given here. Where only a bound is given, the exact number is not on record here.

In the case of `O=C(O)CCC/C=C1\CC2C[C@@H](O)[C@H](/C=C/[C@@H](O)C3Cc4ccccc4C3)C2C1` (some centres not stated), in the test with Rattus norvegicus [1], the 50% effect level (ED50) was put at a dose of 0.0562 mg/kg. For the same molecule, half-maximal inhibition in the test filed under Rattus norvegicus [2] (IC50) required 0.0204 µg/mL (≈ 0.0514 µM). Further, in the test on Rattus norvegicus [3], the “Dose lowering mean blood pressure by 15 mmHg” value was 0.0043 mg/kg. In addition, the Relative potency was determined as 0.07 in the test listed under Rattus norvegicus [4] and 0.17 in the test listed under Rattus norvegicus [5]. Further, the Ratio in [6] is recorded as 2.4.
Consider `O=C(O)COC/C=C1\CC2C[C@@H](O)[C@H](/C=C/[C@@H](O)C3COc4ccccc4O3)C2C1` (some centres not stated), for which the ED50 (in general, the dose that gives a 50% effect, or the effect in half of the subjects) with Rattus norvegicus [1] was 0.113 mg/kg. Besides, the IC50 – broadly, the concentration that inhibits the measured activity by half – in the test listed under Rattus norvegicus [2] stood at 0.582 µg/mL (≈ 1.4 µM). Further, the “Dose lowering mean blood pressure by 15 mmHg” value in the test on Rattus norvegicus [3] is 0.0025 mg/kg.
In the same order, the values of `O=C(O)CCC/C=C1\CC2C[C@@H](O)[C@H](/C=C/[C@@H](O)C3Cc4ccc([N+](=O)[O-])cc4C3)C2C1` (some centres not stated) are 0.14 mg/kg, 0.15 µg/mL (≈ 0.34 µM) and 0.0085 mg/kg.
Molecule `CC(C)c1cccc2c(CC[C@H](O)/C=C/[C@@H]3C4C/C(=C/CCCC(=O)O)CC4C[C@H]3O)ccc-2c1` (some centres not stated) yielded an IC50 in the test listed under Rattus norvegicus [2] of over 1 µg/mL. Also, the “Dose lowering mean blood pressure by 15 mmHg” value in the test with Rattus norvegicus [3] is over 0.1 mg/kg. For the same molecule, in the test with Rattus norvegicus [7], the ED50 result was “No effect”.
Molecule `NC(=O)CCC/C=C1\CC2C[C@@H](O)[C@H](/C=C/[C@@H](O)C3Cc4ccccc4C3)C2C1` (some centres not stated) gave an ED50 in the test with Rattus norvegicus [1] of 0.113 mg/kg. Moreover, inhibition in the test filed under Rattus norvegicus [2] was half-maximal at 0.0537 µg/mL (≈ 0.136 µM) (IC50). Besides, in the test on Rattus norvegicus [3], the “Dose lowering mean blood pressure by 15 mmHg” value worked out at 0.0977 mg/kg.
Molecule `O=C(O)CCC/C=C1\CC2C[C@@H](O)[C@H](/C=C/[C@@H](O)C3COC4CCCCC4O3)C2C1` (some centres not stated) returned an ED50 in the test with Rattus norvegicus [1] of 0.256 mg/kg. Also, in the test listed under Rattus norvegicus [2], the IC50 is over 1 µg/mL. Moreover, in the test with Rattus norvegicus [3], the “Dose lowering mean blood pressure by 15 mmHg” value came out at 0.0135 mg/kg.
As for `O=C(O)CCC/C=C1\CC2C[C@@H](O)[C@H](C#C[C@@H](O)C3Cc4ccccc4C3)C2C1` (some centres not stated), the ED50 with Rattus norvegicus [1] was determined as 0.0017 mg/kg. Half-maximal inhibition in the test listed under Rattus norvegicus [2] (IC50) was put at 0.0082 µg/mL (≈ 0.0208 µM). Besides, in the test with Rattus norvegicus [3], the “Dose lowering mean blood pressure by 15 mmHg” value came out at 0.0013 mg/kg. Besides, the Relative potency in the test listed under Rattus norvegicus [8] came out at 20.1; in the test filed under Rattus norvegicus [9], 0.42; in the test listed under Rattus norvegicus [4] it was 0.9. Besides, the Ratio in test [10] was found to be 21.8; in test [6] it was 1.8.
In the test on Rattus norvegicus [1], `OCCCC/C=C1\CC2C[C@@H](O)[C@H](/C=C/[C@@H](O)C3Cc4ccccc4C3)C2C1` (some centres not stated) returned an ED50 of 0.0536 mg/kg. Also, in the test filed under Rattus norvegicus [2], the IC50 was over 1 µg/mL. Further, the “Dose lowering mean blood pressure by 15 mmHg” value in the test with Rattus norvegicus [3] was over 0.1 mg/kg.
Regarding `CCCCC[C@H](O)/C=C/[C@@H]1[C@H]2C/C(=C/CCCC(=O)[O-])O[C@H]2C[C@H]1O.[Na+]` [EPOPROSTENOL SODIUM], the ED50 result in the test with Rattus norvegicus [11] was “inactive”. This molecule displayed an IC50 in the test listed under Rattus norvegicus [2] of 0.0034 µg/mL. In the test on Rattus norvegicus [3], the “Dose lowering mean blood pressure by 15 mmHg” value stood at 0.0003 mg/kg. Further, the Relative potency in the test listed under Rattus norvegicus [9] and in the test filed under Rattus norvegicus [12] was 1 throughout.
In turn, `CC1([C@H](O)/C=C/[C@@H]2C3C/C(=C/COCC(=O)O)CC3C[C@H]2O)Cc2ccccc2C1` (some centres not stated) returned an ED50 in the test on Rattus norvegicus [1] of 0.0397 mg/kg. In the test listed under Rattus norvegicus [2], this molecule had a concentration for half-maximal inhibition (IC50) of 0.118 µg/mL (≈ 0.286 µM). The “Dose lowering mean blood pressure by 15 mmHg” value in the test on Rattus norvegicus [3] came to 0.0076 mg/kg.
Taken in the same sequence, the figures for `CC1([C@H](O)/C=C/[C@@H]2C3C/C(=C/CCCC(=O)O)CC3C[C@H]2O)Cc2ccccc2C1` (some centres not stated) were 0.0452 mg/kg, 0.0302 µg/mL (≈ 0.0736 µM) and 0.0053 mg/kg.
In the same order, the values of `CC1([C@H](O)/C=C/[C@@H]2C3CC(CCOCC(=O)O)=C[C@H]3C[C@H]2O)Cc2ccccc2C1` (some centres not stated) are 0.006 mg/kg, 0.0692 µg/mL (≈ 0.168 µM) and 0.002 mg/kg.
For `O=C(O)CCC/C=C1\CC2C[C@@H](O)[C@H](/C=C/[C@@H](O)C3CCc4ccccc43)C2C1` (some centres not stated), the half-inhibitory concentration (IC50) in the test filed under Rattus norvegicus [2] is over 1 µg/mL. Besides, the “Dose lowering mean blood pressure by 15 mmHg” value in the test with Rattus norvegicus [3] is over 0.1 mg/kg. Further, the ED50 result with Rattus norvegicus [7] is “No effect”.
Taken in the same sequence, the figures for `O=C(O)CCC/C=C1\CC2C[C@@H](O)[C@H](/C=C/[C@@H](O)c3ccc4c(c3)CCC4)C2C1` (some centres not stated) were over 1 µg/mL, over 0.1 mg/kg and “No effect”.
